The chains are these.
B1: tRNA (parent)
chain: GUUCCGUUGGCGUAAUGGUAACGCGUCUCCCUCCUAAGGAGAAGACUGCGGGUUCGAGUCCCGUACGGAACG

This sample holds only a part of the variants without activity. Some results are limits rather than exact numbers.

The variants in the data set derive from B1. The data set can be described thus: yeast fitness relative to wild type (ratio to wild type); higher = fitter; tRNA-Arg(CCU), competitive growth, 37 C, YPD. The method in brief:
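Gene amplicons from the start population and from each of six end populations were read by 100-nucleotide paired-end sequencing. Those end populations came from pooled Saccharomyces cerevisiae strains carrying tRNA-Arg(CCU) gene variants at the native locus, competed in YPD at 37°C for 24 hours. Fitness relative to wild type was worked out from changes in genotype frequencies. Genotypes needed ≥ 100 starting reads, and estimates < 0.5 were set to 0.5.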
For the variant GUUCCGUUGGCGUAAUGGUAACGCGUUUCCCUCGUAAGGAGAAGACUGCGGGUUCGGGUCCAGUACGGAACG, the yeast fitness was no more than 0.5.
In the case of GUUCCGUUGGCGUAAUGGUAACGCGUUUCCCUCCUAAGGAGAAGACUGUGGGUUCGAGUCCCGUACGGAACG it was 1; in that of GUUCCGUUGGCGUAAUGGUAACGCGUUUCCCUCCUAAGGAGAAGACUACGGGUUCGAGACCCGUACGGAACG, 0.684.
For GUUCCGUUGGCGUAAUGGUAACGCGUUUCCCUCCUAAGGAGAAGACUGCGAGUUCGAGUCCCGUACGGAACG the value was 0.836; for GUUCCGUUGGCGUAAUGGUAACGCGUUUCCCUCCUAAGGAGAAGACUGCGGGUUCGAGUUCCGUAUGGAACG, 0.695.
In the case of GUUCCGUUGGCGUAAUGGUAACGCGUUUCCCUCCUAAGGAGAAAACUGUGGAUUCGCGUCCCGUACGGAACG it was no more than 0.5; in that of GUUCCGUUGGCGUAAUGGUAACGCGUUUCCCUCCUAAGGAGAAGACUGCGCGUUCGAGUCGCGUACGGAACG, no more than 0.5.
On to GUUCCGUUGGCGUAAUGGUAACGCGUUUCCCUCCUAAGGAGAAGAUUACGGGUUCGAGUCCCGUACGGAACG, for which the yeast fitness was determined as 0.888.
In the case of GUUCCGUUGGCGUAAUGGUAACGCGUUUCCCUCGUACGGAGAAGACUGCGGGUUCGAGUCCCGUACGGAACG it was no more than 0.5; in that of GUUCCGUUGGCGUAAUGGUAACGCGUUUCCCUCCUAAGGAGAAGACUACGGGUUCGAGUCCCGUACGGAUCG, 0.775.
In the case of GUUCCGUUGGCGUAAUGGUAACGCGUUUCCCUCCUAAGGAGAACACUGCGGGUUCGAGUCCCGUACGAAACG it was 0.666; in that of GUUCCGUUGGCGUAAUGGUAACGCGUUUCCCUCCUAAGGAGAACACUGCGGGUUCGAGUCCCGUACGGAACG, 1.03; in that of GUUCCGUUGGCGUAAUGGUAACGCGUUUCCCUCCUAAGGAGAAGACUGCGGGUUCGAGUUCCGUACGGAACG, 0.849.
In the case of GUUCCGUUGGCGUAAUGGUAACGCGUUUCCCUCCUAAGGAGAAGACUGCGGGUUCGAGUACCGUACGGAACG it was 0.552.
GUUCCGUUGGCGUAAUGGUAACGCGUUUCCCUCCUAAGGAGAAGACUGCGGGUUUACGUCCCGUACGGAACG: the yeast fitness was 0.526.
In the case of GUUCCGUUGGCGUAAUGGUAACGCGUUUCCCUCUUAAGGAGAAGGCCGCGGGUUCGAGUGCCGUACGGAACG it was no more than 0.5; in that of GUUCCGUUGGCGUAAUGGUAACGCGUUUCCCUCCUAAGGAGAAGACUGCGGGUUCCAGUCCCGUAUGGAACG, no more than 0.5.
In the case of GUUCCGUUGGCGUAAUGGUAACGCGUUUCCCUCCUAAGGAGAAGACUGCGCGUUCGAGUCCGGUACGGAACG it was no more than 0.5; in that of GUUCCGUUGGCGUAAUGGUAACGCGUUUCCCUCCUAAGGACAAGACUGCGGGUUCGAGUCCCGCACGGACCG, 0.675; in that of GUUCCGUUGGCGUAAUGGUAACGCGUUUCCCUCCUAAGCAGAAGACUGUGGGUUCGAGUCCCGUACGGAACG, no more than 0.5.
In the case of GUUCCGUUGGCGUAAUGGUAACGCGUUUCCCUCUCAAGGAGAAGACCGCGGGGUCGAGUCCCGUACGGUACG it was no more than 0.5.
Consider GUUCCGUUGGCGUAAUGGUAACGCGUUUCCCUCCUAAGGAGAAGACUAUGGGUUCGAGUCCCGUACGGAUCG, for which the yeast fitness was 0.752.
Take GUUCCGUUGGCGUAAUGGUAACGCGUUUCCCUCCUAAGGAGAAGAGUGCGGGUUCGAGUCCCGUAGGGGACG: the yeast fitness was no more than 0.5.
In the case of GUUCCGUUGGCGUAAUGGUAACGCGUUUCCCUCCUAAGGAGAAGACUGCGAGAUCGAGUCCCCUACGGAACG it was no more than 0.5; in that of GUUCCGUUGGCGUAAUGGUAACGCGUUUCCCUCCUAAGGAGAAGACUGCGGCUUCGAGUUCCGUACGGAACG, 0.521; in that of GUUCCGUUGGCGUAAUGGUAACGCGUUUCCCUCCUAAGGAGAAGACUGCGCGUUCGAGCCCAGUACGGAACG, no more than 0.5.
For GUUCCGUUGGCGUAAUGGUAACGCGUUUCCCUCCUAAGGAGAAGACUGUGGGUUCGAGUAACGUACGGAACG the value was no more than 0.5; for GUUCCGUUGGCGUAAUGGUAACGCGUUUCCCUCCUAAGGAGAAGACUGCGGGUUCGAGUCCCGUAAGGAACG, 0.701; for GUUCCGUUGGCGUAAUGGUAACGCGUUUCCCUCCUAAGGAGAAGACUGCGGGUUCGAGUCCUGUUCGGAACG, 0.718.
As to GUUCCGUUGGCGUAAUGGUAACGCGUUUCCCUCAUAAGGAGAACACUGCGGGUUCGAGUCCAGUACGGAACG, the yeast fitness came to 0.539.
For GUUCCGUUGGCGUAAUGGUAACGCGUUUCCCUCCUAAGGAGAAGACUGCGGGUUCGAGUCCUGUACGGACCG the value was 0.756.
In the case of GUUCCGUUGGCGUAAUGGUAACGCGUUUCCCUCUUAAGGAGAAAACUGCGGGUUCGAGUCCCGUACGGAACG it was no more than 0.5; in that of GUUCCGUUGGCGUAAUGGUAACGCGUUUCCCUCCUAAGGAGAAGACUGAGGGUUCGAGUCCCGCACAGAACG, no more than 0.5.
Turning to GUUCCGUUGGCGUAAUGGUAACGCGUUUCCCUCCUAAGGAGAAGAAUGCAGGUUCGAGUCCUGUACGGAACG, the yeast fitness was determined as 0.888.
Turning to GUUCCGUUGGCGUAAUGGUAACGCGUUUCCCUCCUAAGAAGAAGAUUGCGGGUUCGAGUCCCGUACGGAACG, the yeast fitness turned out to be 0.918.
As for GUUCCGUUGGCGUAAUGGUAACGCGUUUCCCUCCUAAGGAGAAGAAUGCGGGUUCGAGUCCCGUACGGAGCG, the yeast fitness was found to be 0.66.
With GUUCCGUUGGCGUAAUGGUAACGCGUUUCCCUCCUAAGGAGAAGACUGCGAGUUCGAGACCCGUACGGAACG, the yeast fitness is 0.568.
Turning to GUUCCGUUGGCGUAAUGGUAACGCGUUUCCCUCCUAAGGAGAAGACUGCGGGUUCGACUCCCGUACGGCACG, the yeast fitness stood at 1.05.
GUUCCGUUGGCGUAAUGGUAACGCGUUUCCCUCCUAAAGAGAAGACUGCGGGUUCGAGUCCCGUAAGGAACG: the yeast fitness turned out to be 0.645.
In the case of GUUCCGUUGGCGUAAUGGUAACGCGUUUCCCUCCUAAGGAGAAGACUGCGGGUUCGAGUCGCGUACGGAACG it was 0.647; in that of GUUCCGUUGGCGUAAUGGUAACGCGUUUCCCUCCUAAGGAGAAGACUGCGGGUUCGAGUCACGUACGGAACG, 0.62; in that of GUUCCGUUGGCGUAAUGGUAACGCGUUUCCCUCCUAAGGAGAAGAUUGCGGGUUCGAGUCCCGUUCGGACCG, 0.828.
As to GUUCCGUUGGCGUAAUGGUAACGCGUUUCCCUCCUAAGGAGAAGAGUGCGGGUUCGAGUCCCGUACGGAACG, the yeast fitness stood at 1.04.
For GUUCCGUUGGCGUAAUGGUAACGCGUUUCCCUCCUAAGGAGAAGAUUGCGGGUUCGAGUCCCGUACGGAACG the value was 0.978; for GUUCCGUUGGCGUAAUGGUAACGCGUUUCCCUCCUAAGGAGAAGAAUGCGGGUUCGAGUCCCGUACGGAACG, 0.942; for GUUCCGUUGGCGUAAUGGUAACGCGUUUCCCUCCUAAGGAGAACACUGCGGGUUCGAGUCCCGUUCGGAACG, 0.691.
For GUUCCGUUGGCGUAAUGGUAACGCGUUUCCCUCCUAAGGAGAAGAGUGCGGGUUCGAGUCCCGUGCGGAACG the value was 0.725; for GUUCCGUUGGCGUAAUGGUAACGCGUUUCCCUCCUAAGGAGAAGACUGCGGGUUCGACUCCCGUACGGAACG, 1.02; for GUUCCGUUGGCGUAAUGGUAACGCGUUUCCCUCCUAAGGAGAAGACUGCGGGUUCGAAUCCCGUACGGAACG, 0.899.
For GUUCCGUUGGCGUAAUGGUAACGCGUUUCCCUCGUAAGGAGAAGACUGCGGGUUCGAGUCCCGUACGGAACG the value was 0.698.
Take GUUCCGUUGGCGUAAUGGUAACGCGUUUCCCUCGUAAGGAGAAGUCUGCGGGUUCGAGUACCGUACGGAACG: the yeast fitness was no more than 0.5.
In the case of GUUCCGUUGGCGUAAUGGUAACGCGUUUCCCUCCUAAGAAAAAGACUGCGGGUUCGAGUCCCGUACGGUACG it was 0.674; in that of GUUCCGUUGGCGUAAUGGUAACGCGUUUCCCUCCUAAGCAGAAGACUGUGGGUUCGAGUCCCCUACGGAACG, no more than 0.5; in that of GUUCCGUUGGCGUAAUGGUAACGCGUUUCCCUCGUAAGGAGAAGACUGCGGGUUCGAGUCCAGUACGGAACG, 0.586.
In the case of GUUCCGUUGGCGUAAUGGUAACGCGUUUCCCUCCUAAGGAGAAGACUGCAGAUUCGAGCCCCGUAUGGAACG it was 0.53.
Regarding GUUCCGUUGGCGUAAUGGUAACGCGUUUCCCUCCUAAAGAGAAGACUGCGGGUUCGAGUCUCGUAAGGAACG, the yeast fitness was no more than 0.5.
Turning to GUUCCGUUGGCGUAAUGGUAACGCGUUUCCCUCCUAAGGAGAAGACUGCGCGUUAGAGUCCCGUAUGGAACG, the yeast fitness stood at 0.53.
For GUUCCGUUGGCGUAAUGGUAACGCGUUUCCCUCCUAAGGAGAAGAUUGCGGGUUCGAGUCCCGUACUGAACG the value was 0.626; for GUUCCGUUGGCGUAAUGGUAACGCGUUUCCCUCCUAAGGAGAAGACUGCGGGUUCGAGUCCCGUAGCGAACG, no more than 0.5.
In the case of GUUCCGUUGGCGUAAUGGUAACGCGUUUCCCUCCUAAGGACAAGACUGCGGGUUCGAGUCCCGUACGGAACG it was 0.898.
For GUUCCGUUGGCGUAAUGGUAACGCGUUUCCCUCGUAAGGAGAAGUCUGCGGGUUCGAGUCCCGUACGGAACG the value was 0.511; for GUUCCGUUGGCGUAAUGGUAACGCGUUUCCCUCCUAAGGAGAAGACUGCGGGUUCGAGUCCAGUACGGAACG, 0.764; for GUUCCGUUGGCGUAAUGGUAACGCGUUUCCCUCCUAAGGAGAAGACUGCGGGUUCGAGUCCUGUACGGAACG, 1.01.
For the variant GUUCCGUUGGCGUAAUGGUAACGCGUUUCCCUCCUAAGGAGAACACUGCGGGUUCGAGGCCCGUACGGAACG, the yeast fitness was no more than 0.5.
In the case of GUUCCGUUGGCGUAAUGGUAACGCGUUUCCCUCCUAAGGAGAACACUGCGGGUUCGAGUCCUGUACGGAACG it was 0.733; in that of GUUCCGUUGGCGUAAUGGUAACGCGUUUCCCUCCUAAGGAGAAGACUGAGGGUUCGAGUCCCGCACGGAACG, 0.756; in that of GUUCCGUUGGCGUAAUGGUAACGCGUUUCCCUCCUAACGAGAACACUGCGGGUUCGAGUCCCGUACGGAACG, 0.531.
With GUUCCGUUGGCGUAAUGGUAACGCGUUUCCCUCCUAAAGAGAAGACUCCGGGUUCGAGUCCCGUACGGAACG, the yeast fitness was 0.562.
In the case of GUUCCGUUGGCGUAAUGGUAACGCGUUUCCCUCCUAAGGAGAAGACUAUGGGUUCGAGUCCCGUGCGGAACG it was 0.714.
In the case of GUUCCGUUGGCGUAAUGGUAACGCGUUUCCCUCCUAAGGAGAAGACUGCGCGUUCGAGCCCCAUACGGAACG it was no more than 0.5; in that of GUUCCGUUGGCGUAAUGGUAACGCGUUUCCCUCCUAAGGAGAAGACUGCGGGUUCGAGUCCAGUAUGGAACG, no more than 0.5.
In the case of GUUCCGUUGGCGUAAUGGUAACGCGUUUCCCUCGUAAGGGGAAGAGUGAGGGUUCGAGCCCCGUACGGAACG it was no more than 0.5; in that of GUUCCGUUGGCGUAAUGGUAACGCGUUUCCCUCCUAAGGAGAAGACUGCGGGUUAGAGUCCCGUACGGAACG, 0.583; in that of GUUCCGUUGGCGUAAUGGUAACGCGUUUCCCUCCUAAGGAGAAGACUGCGGGUUGGAGUCCCGUACGGAACG, 0.675.
Turning to GUUCCGUUGGCGUAAUGGUAACGCGUUUCCCUCCUAACGUGAAGGCUGCGGAUUCGAGUCCCGUCCGGAACG, the yeast fitness is no more than 0.5.

Source of the values: the RNAGym collection of RNA variant scans (doi:10.1126/science.aae0568).
